Experimental findings from ChEMBL document CHEMBL1148767, “Synthesis and biological evaluation of the mitochondrial complex 1 inhibitor 2-[4-(4-fluorobutyl)benzylsulfanyl]-3-methylchromene-4-one as a potential cardiac positron emission tomography tracer” (J Med Chem, 2007) are described below.

Data set [1] in a line: Inhibition of bovine mitochondrial MC1. More on the design: species or system Bos taurus. In a few lines:
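Submitochondrial particles were sonicated from bovine heart mitochondria, final 45 µg/mL. Medium was 50 mM K2HPO4 pH 7.4, 0.4 µM antimycin A and 2 mM KCN. Inhibitor preincubated 4 min at varying concentrations. Reaction started with 100 µM decyl ubiquinone and 50 µM NADH at 37 °C. NADH oxidation read at 340 nm for 120 s. IC50 is 50% inhibition, referenced to a concurrent rotenone standard.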

Data set [2] concerns Blood. In words: Biodistribution in Sprague-Dawley rat blood at 15 uCi, iv after 120 mins. Conditions: in vivo, 2 h. In kind it is ADME, organism-based. In a few lines: (§1)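 Male SD rats (300-400 g) anesthetized with sodium pentobarbital (50 mg/kg ip), left femoral vein cannulated. About 15 µCi of 18F tracer (specific activity 750-2000 Ci/mmol) in 0.3 mL 10% ethanol saline given iv. Sacrificed in CO2 at 30 or 120 min (n = 5 per time point). Tissues weighed, gamma-counted, decay-corrected, and expressed as %ID/g ± SD.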

Data set [3] relates to Blood. As to the kind of experiment: Biodistribution in Sprague-Dawley rat blood at 15 uCi, iv after 30 mins. In kind it is ADME, organism-based. The note with it: in vivo, 0.5 h. In a few lines:
as §1

Data set [4] deals with Heart. In words: Biodistribution in Sprague-Dawley rat heart at 15 uCi, iv after 30 mins. Conditions: in vivo, 0.5 h. The class given is ADME, organism-based. In a few lines:
as §1

Data set [5] relates to Heart. As to the kind of experiment: Biodistribution in Sprague-Dawley rat heart at 15 uCi, iv after 120 mins. In kind it is ADME, organism-based. The note with it: in vivo, 2 h. In a few lines: as §1
The subject of data set [6] is Lung. As to the kind of experiment: Biodistribution in Sprague-Dawley rat lung at 15 uCi, iv after 30 mins. In kind it is ADME, organism-based. The note with it: in vivo, 0.5 h. In a few lines: as §1
For data set [7], the system named is Lung. In words: Biodistribution in Sprague-Dawley rat lung at 15 uCi, iv after 120 mins. The class given is ADME, organism-based. The note with it: in vivo, 2 h. The procedure, abridged:
as §1

In data set [8] the test system is Liver. As to the kind of experiment: Biodistribution in Sprague-Dawley rat liver at 15 uCi, iv after 30 mins. The class given is ADME, organism-based. The note with it: in vivo, 0.5 h. In a few lines: as §1
Data set [9] relates to Liver. In words: Biodistribution in Sprague-Dawley rat liver at 15 uCi, iv after 120 mins. In kind it is ADME, organism-based. Conditions: in vivo, 2 h. The procedure, abridged: as §1
Data set [10] concerns Spleen. As to the kind of experiment: Biodistribution in Sprague-Dawley rat spleen at 15 uCi, iv after 30 mins. The class given is ADME, organism-based. Conditions: in vivo, 0.5 h. In a few lines: as §1
In data set [11] the test system is Spleen. As to the kind of experiment: Biodistribution in Sprague-Dawley rat spleen at 15 uCi, iv after 120 mins. In kind it is ADME, organism-based. The note with it: in vivo, 2 h. In a few lines:
as §1

Data set [12] deals with Kidney. In words: Biodistribution in Sprague-Dawley rat kidney at 15 uCi, iv after 30 mins. The note with it: in vivo, 0.5 h. In kind it is ADME, organism-based. In a few lines: as §1
The test system of data set [13] is Kidney. In words: Biodistribution in Sprague-Dawley rat kidney at 15 uCi, iv after 120 mins. The class given is ADME, organism-based. The note with it: in vivo, 2 h. In a few lines: as §1
For data set [14], the system named is Femur. In words: Biodistribution in Sprague-Dawley rat femur at 15 uCi, iv after 30 mins. In kind it is ADME, organism-based. The note with it: in vivo, 0.5 h. In a few lines:
as §1

Data set [15] concerns Femur. As to the kind of experiment: Biodistribution in Sprague-Dawley rat femur at 15 uCi, iv after 120 mins. In kind it is ADME, organism-based. Conditions: in vivo, 2 h. In a few lines: as §1
Data set [16] concerns Muscle tissue. As to the kind of experiment: Biodistribution in Sprague-Dawley rat muscle at 15 uCi, iv after 30 mins. The class given is ADME, organism-based. The note with it: in vivo, 0.5 h. The procedure, abridged: as §1
The test system of data set [17] is Muscle tissue. In words: Biodistribution in Sprague-Dawley rat muscle at 15 uCi, iv after 120 mins. The class given is ADME, organism-based. Conditions: in vivo, 2 h. In a few lines: as §1
The test system of data set [18] is Brain. As to the kind of experiment: Biodistribution in Sprague-Dawley rat brain at 15 uCi, iv after 30 mins. In kind it is ADME, organism-based. Conditions: in vivo, 0.5 h. In a few lines: as §1
The subject of data set [19] is Brain. As to the kind of experiment: Biodistribution in Sprague-Dawley rat brain at 15 uCi, iv after 120 mins. The class given is ADME, organism-based. The note with it: in vivo, 2 h. In a few lines: as §1

Usually pIC50 stands for the negative decadic logarithm of the IC50, by convention in mol/L. Low readings indicate a large IC50, high ones a small IC50.

pIC50: −log10 of the molar value.

Take `CCCCc1ccc(COc2oc3ccccc3c(=O)c2C)cc1`: the pIC50 in data set [1] is 7.22.

With `CCCCc1ccc(CNc2oc3ccccc3c(=O)c2C)cc1`, in data set [1], the pIC50 is 7.24.

Turning to `Cc1c(SCc2ccc(CCCCF)cc2)oc2ccccc2c1=O`, in data set [1], the pIC50 is 8.05.

Take `Cc1c(OCc2ccc(CCCCF)cc2)oc2ccccc2c1=O`: the pIC50 in data set [1] was 7.48. This pIC50 is 0.57 log units lower than that of the compound before.

In data set [1], `Cc1c(NCc2ccc(CCCCF)cc2)oc2ccccc2c1=O` had a pIC50 of 6.88.

With `Cc1c(SCc2ccc(CCCCOCCF)cc2)oc2ccccc2c1=O`, the negative logarithm of the IC50 (pIC50) in data set [1] was 6.71.

In data set [1], `Cc1c(SCc2ccc(COCCF)cc2)oc2ccccc2c1=O` had a pIC50 of 7.82.

Consider `Cc1c(SCc2ccc(CCCC[18F])cc2)oc2ccccc2c1=O`, for which the Drug uptake with Blood [2] is on record as 0.06 % ID/g; in the data set with Blood [3], 0.11 % ID/g; with Heart [4], 2.24 % ID/g; in the data set with Heart [5] it was 1.52 % ID/g; in the data set on Lung [6], 0.32 % ID/g; in the data set with Lung [7], 0.12 % ID/g. Further, the Drug uptake in the data set on Liver [8] is given as 2 % ID/g; with Liver [9], 0.6 % ID/g; with Spleen [10], 0.41 % ID/g; with Spleen [11], 0.09 % ID/g; in the data set on Kidney [12], 1.93 % ID/g; in the data set on Kidney [13] it was 0.59 % ID/g. The Drug uptake stood at 0.36 % ID/g with Femur [14]; 0.74 % ID/g with Femur [15]; 0.06 % ID/g with Muscle tissue [16]; 0.09 % ID/g in the data set on Muscle tissue [17]; 0.26 % ID/g in the data set on Brain [18]; 0.17 % ID/g in the data set on Brain [19].

For `Cc1c(SCc2ccc(C(C)(C)C)cc2)oc2ccccc2c1=O`, in [1], the pIC50 is 7.28.

As for `Cc1c(SCc2ccc(OCC(C)F)cc2)oc2ccccc2c1=O` (stereo unspecified), the pIC50 in data set [1] is 7.80. Against the preceding compound, the pIC50 is 0.52 log units higher.

In data set [1], `CCCCc1ccc(CSc2oc3ccccc3c(=O)c2C)cc1` gave a pIC50 of 7.28.

As to `CC(C)(C)c1ccc(CCOc2ncnc3ccccc23)cc1` [FENAZAQUIN], in [1], the negative logarithm of the IC50 (pIC50) was 7.05.

As for `CC(C)(C)c1ccc(CSc2cnn(C(C)(C)C)c(=O)c2Cl)cc1` [PYRIDABEN], the pIC50 in data set [1] is 8.10.

`C=C(C)[C@H]1Cc2c(ccc3c2O[C@@H]2COc4cc(OC)c(OC)cc4[C@@H]2C3=O)O1` [ROTENONE] gave a pIC50 in data set [1] of 7.80.
